Source: ChEMBL document CHEMBL4390663, “Cationic biaryl 1,2,3-triazolyl peptidomimetic amphiphiles: synthesis, antibacterial evaluation and preliminary mechanism of action studies” (Eur J Med Chem, 2019)
≈ marks a conversion by molar mass, not a printed value.

Assays:
[1] = Cytotoxicity against human HEK293 cells assessed as reduction in cell growth incubated for 20 hrs by resazurin dye-based fluorometric assay
How it was run: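 HEK293 cells, 5000 per well in DMEM + 10% FBS, exposed to compounds (top 32 μg/mL, 1:2 serial dilution ×8, ≤0.5% DMSO, duplicate) for 20 h at 37 °C, 5% CO2. Resazurin added (2.3 μg/mL final), 3 h further; fluorescence ex 560/em 590 nm. CC50 from sigmoidal dose-response fit against log concentration; tamoxifen standard.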

[2] = tested on: Clostridioides difficile; experiment: Antibacterial activity against Clostridium difficile NSW132 RT027 incubated for 48 hrs by CLSI method; assay type: functional; conditions: NSW132 RT027, 48 h
How it was run: (§1)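 Broth microdilution per CLSI anaerobe method in pre-reduced (2-4 h) Brucella broth with haemin and vitamin K, 35 °C anaerobically for 48 h. Compounds from 5 mg/mL DMSO stocks, twofold dilutions in water mixed with double-strength broth; final 0.25–128 μg/mL. […] Triplicate; modal MIC read visually as lowest concentration inhibiting growth.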

[3] = tested on: Clostridioides difficile; experiment: Antibacterial activity against Clostridium difficile ATCC 700057 incubated for 48 hrs by CLSI method; assay type: functional; conditions: ATCC 700057, 48 h; how it was run: as §1
[4] = tested on: Streptococcus pneumoniae; experiment: Antibacterial activity against Streptococcus pneumoniae ATCC 49619 incubated for 24 hrs by CLSI method; assay type: functional; conditions: ATCC 49619, 24 h
How it was run: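 CLSI broth microdilution in MHB with 2.5% lysed horse blood, 5% CO2, 35 °C, 24 h. Compounds from 5 mg/mL DMSO stocks diluted in water plus double-strength broth; final 0.25–128 μg/mL. […] Triplicate; modal MIC read visually as lowest growth-inhibiting concentration.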

[5] = tested on: Staphylococcus aureus; experiment: Antimicrobial activity against Staphylococcus aureus ATCC 29213 incubated for 24 hrs by CLSI method; assay type: functional; conditions: ATCC 29213, 24 h
How it was run: (§2)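 Broth microdilution per CLSI aerobic guidance in Mueller Hinton broth, ambient air, 35 °C for 24 h. DMSO stocks were diluted in water, then serially diluted with double-strength broth inoculum added, for final 0.25–128 μg/mL. […] MIC was read visually as the lowest concentration inhibiting growth; the modal value of triplicates was recorded.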

[6] = tested on: Staphylococcus aureus; experiment: Antibacterial activity against methicillin-resistant Staphylococcus aureus NCTC 10442 incubated for 24 hrs by CLSI method; assay type: functional; conditions: NCTC 10442, 24 h; how it was run: as §2
[7] = tested on: Enterococcus faecalis; experiment: Antibacterial activity against Enterococcus faecalis ATCC 29212 incubated for 24 hrs by CLSI method; assay type: functional; conditions: ATCC 29212, 24 h
[8] = tested on: Escherichia coli; experiment: Antibacterial activity against Escherichia coli ATCC 25922 incubated for 18 hrs by CLSI method; assay type: functional; conditions: ATCC 25922, 18 h
How it was run: (§3)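 Screen run by CO-ADD: mid-log cultures in cation-adjusted MHB, 5 × 10^5 CFU/mL, compounds at up to 32 μg/mL in 1:2 serial dilutions (8 steps), final DMSO ≤0.5%, duplicate. 37 °C for 18 h without shaking; OD600 read against media-only and untreated-bacteria references. MIC = lowest concentration giving ≥80% inhibition; colistin standard.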

[9] = tested on: Klebsiella pneumoniae; experiment: Antibacterial activity against Klebsiella pneumoniae 700603 incubated for 18 hrs by CLSI method; assay type: functional; conditions: Klebsiella pneumoniae, 700603, 18 h; how it was run: as §3
[10] = tested on: Pseudomonas aeruginosa; experiment: Antimicrobial activity against Pseudomonas aeruginosa ATCC 27853 incubated for 18 hrs by CLSI method; assay type: functional; conditions: ATCC 27853, 18 h; how it was run: as §3
[11] = tested on: Staphylococcus aureus; experiment: Antimicrobial activity against Staphylococcus aureus ATCC 43300 incubated for 18 hrs by CLSI method; assay type: functional; conditions: ATCC 43300, 18 h
[12] = tested on: Acinetobacter baumannii; experiment: Antimicrobial activity against Acinetobacter baumannii ATCC 19606 incubated for 18 hrs by CLSI method; assay type: functional; conditions: ATCC 19606 = CIP 70.34 = JCM 6841, 18 h; how it was run: as §3

SMILES	CC50 at 20 h [1] [µg/mL]	MIC [2] [µg/mL]	MIC [3] [µg/mL]	MIC [4] [µg/mL]	MIC [5] [µg/mL]	MIC [6] [µg/mL]	MIC [7] [µg/mL]	MIC [8] [µg/mL]	MIC [9] [µg/mL]	MIC [10] [µg/mL]	MIC [11] [µg/mL]	MIC [12] [µg/mL]
CC/C(=C(\c1ccccc1)c1ccc(OCCN(C)C)cc1)c1ccccc1 [TAMOXIFEN]	13.1 (≈ 35.3 µM)											
CC(C)CCOc1ccc2ccccc2c1-c1c(OCc2cn(C[C@@H](CCCCN)NC(=O)C3(N)CCOCC3)nn2)ccc2ccccc12.Cl.Cl		64	32	16	16	16	16					
CC(C)CCOc1ccc2ccccc2c1-c1c(OCc2cn(C[C@@H](CCCCN)NC(=O)c3ccc4ccccc4c3)nn2)ccc2ccccc12.Cl		64	64	32	16	16	8					
CC(C)CCOc1ccccc1-c1ccccc1OCc1cn(C[C@@H](CCCCN)NC(=O)[C@@H](CCCNC(=N)N)n2cc(CCc3ccccc3)nn2)nn1.Cl.Cl	> 32	8	8	8	4	4	8	8	16	8	2	16
Cc1ccc(CC(=O)N[C@H](CCCCN)Cn2cc(COc3ccc4ccccc4c3-c3c(OCCC(C)C)ccc4ccccc34)nn2)cc1.Cl		32	16	32	8	8	8					
CC(C)CCOc1ccc2ccccc2c1-c1c(OCc2cn(C[C@@H](CCCCN)NC(=O)[C@@H](CCCNC(=N)N)NC(=O)Cc3ccccc3)nn2)ccc2ccccc12.Cl.Cl	12.1	16	8	4	2	4	4	8	32	16	2	32
CC(C)CCOc1ccc2ccccc2c1-c1c(OCc2cn(C[C@@H](CCCCN)NC(=O)c3ccccc3)nn2)ccc2ccccc12.Cl		32	32	16	8	8	8					
CC(C)CCOc1ccc2ccccc2c1-c1c(OCc2cn(C[C@@H](CCCNC(=N)N)NC(=O)OCc3ccccc3)nn2)ccc2ccccc12.Cl	13.8	32	32	8	4	4	8	> 32	> 32	> 32	4	> 32
CC(C)CCOc1ccc2ccccc2c1-c1c(OCc2cn(C[C@@H](CCCCN)NC(=O)CC(C)C)nn2)ccc2ccccc12.Cl		32	16	16	8	8	8					
CC(C)CCOc1ccc2ccccc2c1-c1c(OCc2cn(C[C@@H](CCCCN)NC(=O)c3ccco3)nn2)ccc2ccccc12.Cl		32	16	16	8	8	8					
CC(C)CCOc1ccc2ccccc2c1-c1c(OCc2cn(C[C@@H](CCCCN)NC(=O)[C@@H](CCCNC(=N)N)NC(=O)OCC3c4ccccc4-c4ccccc43)nn2)ccc2ccccc12.Cl.Cl		64	32	8	8	8	8					
CC(C)CCOc1ccc2ccccc2c1-c1c(OCc2cn(C[C@@H](CCCCN)NC(=O)OCc3ccccc3)nn2)ccc2ccccc12.Cl		32	32	16	4	8	8					
CC(C)CCOc1ccc2ccccc2c1-c1c(OCc2cn(C[C@@H](CCCCN)NC(=O)C3CC3)nn2)ccc2ccccc12.Cl		64	16	16	8	8	8					
CC(C)CCOc1ccc2ccccc2c1-c1c(OCc2cn(C[C@@H](CCCCN)NC(=O)c3cccs3)nn2)ccc2ccccc12.Cl		64	32	16	8	8	8					
CC(C)CCOc1ccc2ccccc2c1-c1c(OCc2cn(C[C@@H](CCCCN)NC(=O)Cc3ccc(Br)cc3)nn2)ccc2ccccc12.Cl		64	32	32	4	8	8					
CC(C)CCOc1ccc2ccccc2c1-c1c(OCc2cn(C[C@@H](CCCCN)NC(=O)C3=CCCC3)nn2)ccc2ccccc12.Cl		64	32	16	8	8	8					
CC(C)CCOc1ccc2ccccc2c1-c1c(OCc2cn(C[C@@H](CCCCN)NC(=O)[C@@H]3CCC(=O)N3)nn2)ccc2ccccc12.Cl		64	32	32	16	16	16					
CC(C)CCOc1ccc2ccccc2c1-c1c(OCc2cn(C[C@@H](CCCCN)NC(=O)[C@@H](CCCNC(=N)N)NC(=O)CCCc3ccccc3)nn2)ccc2ccccc12.Cl.Cl		16	8	4	2	4	2					
CC(C)CCOc1ccc2ccccc2c1-c1c(OCc2cn(C[C@@H](CCCCN)NC(=O)CCCc3ccccc3)nn2)ccc2ccccc12.Cl		64	32	32	8	16	8					
CC(C)CCOc1ccc2ccccc2c1-c1c(OCc2cn(C[C@@H](CCCCN)NC(=O)C3=CCCCC3)nn2)ccc2ccccc12.Cl		32	32	16	8	8	8					
